The values below come from PubChem BioAssay AID463141 (The Scripps Research Institute Molecular Screening Center, 2010).

SMILES strings stand for the structures. Among all 330,000 compounds or so, about 350 (0.11%) were called active. Shown is part of a subset that was picked to be rich in actives. Values without a mark were called inactive.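 Rule for the calls: active = activation above the mean of all tested compounds plus 3 SD (cut at about 21% in these data); inactive = the rest.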

Sequence of Caspase-3 (Homo sapiens) (P42574 whole entry D9A/D28A/D175A): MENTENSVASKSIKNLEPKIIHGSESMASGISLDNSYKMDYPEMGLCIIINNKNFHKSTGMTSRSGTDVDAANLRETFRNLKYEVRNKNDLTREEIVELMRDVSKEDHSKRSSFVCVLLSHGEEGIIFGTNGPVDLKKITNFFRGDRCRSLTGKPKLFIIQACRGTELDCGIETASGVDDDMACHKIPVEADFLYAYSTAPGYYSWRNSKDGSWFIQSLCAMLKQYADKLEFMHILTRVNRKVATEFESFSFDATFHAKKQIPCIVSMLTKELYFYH

This assay addresses Caspase-3 (Homo sapiens) (UniProt P42574). Nature of the assay: activators of human procaspase-3 D3A mutant, primary screen, biochemical, absorbance, PC-3 D3A mutant, single concentration (AID 463141).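 Note: 0% = DMSO alone and 100% = DMSO wells spiked with extra 5 µM PC-3 D3A.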 Conditions: recombinant procaspase-3 D3A, Ac-DEVD-pNA absorbance 405 nm; at 8.5 µM; hits give high values. Put shortly: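 Test system: Procaspase-3 D3A mutant; medium: Zinc-free HEPES/NaCl buffer with 0.01% Triton X-100 at pH 7.4; reagent: DEVD-pNA substrate; doses: one concentration, 8.5 µM nominal, 0.8% DMSO; times: 1 h preincubation plus 2 h reaction at 25 °C; signal: Epi-absorbance at 405 nm of released p-nitroaniline, 0 and 120 min; replicates: singlicate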
On to `CN(C)c1ccc2c(=O)[nH][nH]c(=O)c2c1`, for which the activation was 10.1%. Regarding `COc1ccccc1N=Cc1c(O)c2ccccc2oc1=O`, the activation is 26.5% (active). Under `COC(=O)c1ccc(CNC(=O)C2CCC(=O)N(Cc3ccccn3)C2)cc1` (stereo unspecified) stands 4.62%; under `COc1cccc(NC(=S)C(C#N)=C2N(C)c3ccccc3N2C)c1`, 0.38%. `CN(CC1CCCO1)S(=O)(=O)c1ccc(C(=O)Nc2ccc(F)cc2)cc1` (stereo unspecified): the activation was -2.76%. On to `CC1CCN(C(=S)NC(=O)c2ccccc2Br)CC1`, for which the activation is -4.02%.

Regarding `Cc1nn(C)cc1CNC(=O)Nc1ccc(Cl)cc1`, the activation is 31.2% (active). As for `Cc1cc(C)c2c(-n3cccc3)c(C(=O)NNS(=O)(=O)c3ccc(F)cc3)sc2n1`, the activation was -8.55%.

On to `Cn1nc([N+](=O)[O-])nc1Sc1ccc(C(C)(C)C)cc1`, for which the activation was -0.3%. In the case of `ONC(=Nc1ccc(Cl)cc1)c1ccccc1Cl`, the activation is 4.43%. As for `CCCN(C(=O)c1nc2nccc(C)n2n1)c1c(N)n(Cc2ccccc2)c(=O)[nH]c1=O`, the activation was 1.38%. Regarding `CN1CCN(CCCNC(=O)c2ccc(/C=C3\Oc4ccccc4N(Cc4ccc(Cl)cc4)C3=O)cc2)CC1`, the activation was 38.4% (active). Consider `CCCN1C2=C(C(=O)CCC2)C(c2ccc(O)c(Br)c2)C2=C1CCCC2=O`, for which the activation is -10.1%. `FC(F)(F)c1cccc(-c2nc(COc3ccc(Cl)cc3Cl)no2)c1`: the activation was -1.22%. Consider `COc1ccc(C2CC(c3cccs3)=NN2c2ccccc2)cc1` (stereo unspecified), for which the activation is -24.6%. On to `Cn1cc(CCC(=O)NCc2ccc3c(c2)OCO3)c2ccccc21`, for which the activation is 11.3%. On to `O=C1[C@H]2[C@@H](c3ccc(F)cc3)N3C(=O)N(c4ccc(C(F)(F)F)cc4)C(=O)[C@@]3(Cc3ccccc3)[C@H]2C(=O)N1C1CCCCC1`, for which the activation was 5.91%. As for `COc1ccc(-c2noc(CCC(=O)N3CCN(c4cccc(C)c4)CC3)n2)cc1`, the activation was -0.7%. `N#CC1(NC(=O)COC(=O)CSc2ccc(F)cc2)CCCCC1`: the activation is -6.99%.

As for `Cc1ccc(C)c(NC(=O)COC(=O)c2nn(C)c(=O)c3ccccc23)c1`, the activation is 14.6%. In the case of `COc1ccc2c(c1)c(=O)c(C(=O)c1ccc(Cl)cc1)cn2CC(=O)Nc1ccc(F)cc1`, the activation is 2.32%.

For the compound `CC(=O)Nc1ccc(NC(=O)C(C)OC(=O)c2ccccc2C(=O)c2ccc(Cl)c([N+](=O)[O-])c2)cc1` (stereo unspecified), the activation is -0.74%.

Turning to `Cc1cc(-c2nc(C)c(-c3nnc(SCC(=O)Nc4ccccc4)n3C)s2)no1`, the activation was -5.75%. Regarding `CSc1ccc(/C=C/C(=O)NC23CC4CC(CC(C4)C2)C3)cc1`, the activation was 2.05%. Consider `COc1ccccc1NS(=O)(=O)c1ccc(C(=O)N2CCN(c3ccccc3O)CC2)cc1`, for which the activation is 21.8% (active). `CCCOn1c(-n2nc(C)cc2C)nc2ccccc2c1=O`: the activation is 7.25%.
